Bioassay records (PubChem BioAssay)
Sampled rows, rich in hits. Any-hit rate of the full collection: about 3.7%.
Kir21 inh: inhibitors of mouse Kir2.1 inward-rectifier potassium channel | 0.85% of 310,000 active | HEK293-Kir2.1, FluxOR thallium flux fluorescence; stronger effect = lower value | B-score at 10 µM | Inward rectifier potassium channel 2 (Mus musculus), P35561;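 active = fluorescence ratio B-score at or below minus 3 SD of library scores, with starting-brightness B-score within 2 SD, cut at about -4.2 in these data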;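 also: channel flux triggered by added potassium and thallium sulfate stimulus; B-score of peak minus minimum fluorescence over baseline after thallium stimulus; more negative B-score means stronger Kir2.1 block with less thallium influx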
KCNK3 block: human KCNK3 channel inhibitors, primary screen, CHO cells, FluxOR thallium flux, B-score. FluxOR fluorescence; stronger effect = lower value. B-score at 10 µM. 0.84% of 340,000 active;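 active = B-score under library mean minus 4 SD, starting fluorescence ratio at most library mean plus 5 SD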;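 also: more negative B-score means stronger inhibition of thallium flux through KCNK3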
Target sequence (O14649 whole entry, looked up): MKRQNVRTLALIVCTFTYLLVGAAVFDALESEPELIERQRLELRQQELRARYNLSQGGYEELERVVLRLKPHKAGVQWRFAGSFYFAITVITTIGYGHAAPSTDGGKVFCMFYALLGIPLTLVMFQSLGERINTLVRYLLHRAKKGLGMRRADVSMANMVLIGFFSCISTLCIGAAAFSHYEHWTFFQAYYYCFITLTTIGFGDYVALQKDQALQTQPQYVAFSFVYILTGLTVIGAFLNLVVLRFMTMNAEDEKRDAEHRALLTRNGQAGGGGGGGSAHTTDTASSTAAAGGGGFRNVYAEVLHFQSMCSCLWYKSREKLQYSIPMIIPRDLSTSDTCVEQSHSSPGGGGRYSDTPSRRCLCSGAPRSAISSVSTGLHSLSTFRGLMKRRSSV
KCNQ1 inh: inhibitors of human KCNQ1 channel, primary screen, cell-based, thallium flux, high-throughput; CHO-K1 KCNQ1, FluxOR thallium flux fluorescence; stronger effect = higher value; B-score at 10 µM; 1.3% of 310,000 active; AID 2642, 2010; Potassium voltage-gated channel subfamily KQT member 1 (Homo sapiens), P51787;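 active = compounds whose thallium flux B-score, printed positive for inhibition, exceeds three library SD while starting fluorescence stays within three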;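 also: channel opened by potassium depolarization with thallium stimulus after 20 min compound exposure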
KCNK9 inh: KCNK9 potassium channel inhibitors, primary screen, HEK293 cells, thallium flux. Potassium channel subfamily K member 9 (Homo sapiens), Q9NPC2. FluxOR thallium flux fluorescence; stronger effect = lower value. B-score at 10 µM. 1.2% of 310,000 active. AID 488922, 2010;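 active = ratio B-score over 3 SD below the library mean, with starting fluorescence within 5 SD of its mean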;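 also: negative B-score means less thallium flux so channel inhibition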
KCNQ1 pot: potentiators or activators of KCNQ1 channel, primary screen, cell-based, thallium flux, high-throughput; Potassium voltage-gated channel subfamily KQT member 1 (Homo sapiens), P51787; CHO-K1 KCNQ1, thallium flux FluxOR fluorescence; stronger effect = higher value; B-score at 10 µM; 0.35% of 310,000 active; AID 2648, 2010;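 active = fluorescence ratio B-score, a plate-corrected score, at least three library SD, with initial intensity B-score within 5 SD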
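System: Stable KCNQ1 CHO-K1 line | Incubation: 90 min dye loading and 20 min compound exposure, both at room temperature | Measure: Ratio B score | Medium: Assay buffer for compound exposure, DMSO matched across wells | Compound dosing: Single-concentration screen | Probe or stimulus: K+/Tl+ depolarizing stimulus | Measured by: Kinetic FluxOR fluorescence, 10 s baseline plus 110 s post-stimulus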
hERG protect: hERG rescue from dofetilide block, primary screen, cell-based, CHO-hERG, FluxOR thallium flux, dofetilide IC70. dofetilide IC70 present. activation (rescue from dofetilide block), less the hit threshold, % at 10 µM. 0.51% of 310,000 active;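 active = activation above the mean of controls blocked by dofetilide plus 5 SD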;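 also: thallium influx through hERG after potassium depolarization seen as dye fluorescence rise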
KCNK9 block conf: KCNK9 potassium channel inhibitors, confirmation, HEK293 cells, thallium flux, duplicate; shares compounds with KCNK9 inh; FluxOR thallium flux fluorescence; inhibition, % at 10 µM; 43% of 4,900 active; AID 492992, 2010;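 active = thallium signal inhibited by more than 5 SD of the compound-free buffer control wells, on both duplicate plates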;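 also: 0% = assay buffer control wells without compound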
Kir2-1 spec: mouse Kir2.1 channel inhibition, confirmation, selectivity assay for KCNK9 modulator project, cell-based, HEK293, thallium flux; Kir2.1 cells, FluxOR thallium flux fluorescence; shares compounds with KCNK9 inh; 4% of 4,900 active; AID 492993, 2010; inhibition, % at 10 µM;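 active = thallium signal drop more than 5 SD beyond the mean of the no-compound control wells, seen in both duplicate plates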;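 also: signal is fluorescence rise after thallium addition divided by baseline fluorescence; plate controls were assay buffer only for no effect and full block by chlorpromazine control for full effect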
HEK293 Tl ctr: thallium flux in non-induced HEK293 cells, confirmation, counter-screen for KCNK9 inhibitor project, cell-based, second counter screen, non-induced KCNK9-HEK293; FluxOR thallium flux; inhibition, % at 10 µM; shares compounds with KCNK9 inh; 40% of 4,900 active; AID 492997, 2010;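 active = thallium signal drop beyond 5 SD of the untreated control mean, on both duplicate plates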;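 also: plate controls were buffer only IC0 wells for no effect and SID17386958 at its maximal inhibitory level for full effect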
* = called active by the depositor; i = inactive; / = no result given; ! = not active in a repeat.

SMILES | Kir21 inh | KCNK3 block | KCNQ1 inh | KCNK9 inh | KCNQ1 pot | hERG protect | KCNK9 block conf | Kir2-1 spec | HEK293 Tl ctr
CC(C)n1cnnc1SCC(=O)NNC(=O)COc1ccc(Cl)cc1 | 0.94 | i | i | i | i | -14 | / | / | /
Cc1nc(NC(=O)c2ccccc2)sc1-c1csc(NCCc2ccccc2)n1 | 1.4 | i | i | -8.7* | i | -7 | 32%* | i | i
O=C(Nc1cc(-c2ccccc2)[nH]n1)c1ccc(Cl)cc1 | 1.9 | i | i | i | i | -9 | / | / | /
CCN(CC)S(=O)(=O)c1ccc(N2CCc3ccccc3C2)nc1 | -1.6 | i | i | i | i | -14 | i | i | i
COCCSc1ccccc1C(=O)Nc1ccc(Br)cc1 | 0.88 | i | i | -13* | i | -8 | 44%* | i | 25%*
COc1cccc(CN2CCN(S(=O)(=O)c3ccccc3)CC2)c1OC | -0.73 | i | i | i | i | -10 | / | / | /
Cc1cc(S(=O)(=O)N2CCCCCC2)c(Cl)cc1Cl | 0.99 | i | i | i | i | -14 | i | i | i
Fc1ccc(N2N=C(c3cccs3)CC2c2ccccc2)cc1 (stereo unspecified) | -0.32 | i | i | -11* | i | -13 | 50%* | i | 45%*
C[C@H](NC(=O)C1CCN(S(=O)(=O)c2ccccc2)CC1)C(=O)NCc1ccco1 | -1.6 | i | i | i | i | -8 | / | / | /
c1ccc(Cn2nnc(CNc3ccccc3)c2-c2c(CNc3ccccc3)nnn2Cc2ccccc2)cc1 | 0.98 | i | i | -17* | i | -7 | 64%* | i | 36%*
CCOc1cc(CN2CCN(c3cccc(C(F)(F)F)c3)CC2)ccc1OC | 2.9 | i | i | i | i | -4 | i | i | i
O=C(CN1C(=O)S/C(=C\C=C\c2ccccc2)C1=O)Nc1ccccc1C(=O)O | 0.3 | i | i | i | i | -7 | i | i | i
COCc1c(C(=O)N2CCN(CCOc3ccccc3)CC2)oc2ccccc12 | / | i | / | / | / | / | / | / | /
O=S(=O)(Nc1nc(-c2sccc2Cl)cs1)c1cc(Cl)ccc1Cl | 1.3 | i | i | i | 47* | 47* | i | i | i
CC(C)C[C@H](NC(=O)c1nc[nH]c1C(=O)NC1CCNCC1)C(=O)OCc1ccccc1 | -2 | i | i | i | i | -4 | / | / | /
Cc1ccc(NC(=O)CN2C(=O)N/C(=C\c3ccco3)C2=O)cc1 | / | i | / | / | / | / | / | / | /
CC1CCc2c(sc(/N=C/c3ccco3)c2C(N)=O)C1 (stereo unspecified) | 0.44 | i | i | i | i | -7 | / | / | /
COc1ccc(CCNC(=O)c2cccc(S(=O)(=O)N3CCCCCC3)c2)cc1 | / | i | / | / | / | / | / | / | /
C/C(=N/OC(=O)C1CC12CCC2)c1ccc(Br)cc1 (stereo unspecified) | 0.41 | i | i | i | i | -10 | i | i | i
O=C(CNC(c1ccccc1)c1ccccc1)Nc1cc([N+](=O)[O-])ccc1Cl | -0.34 | i | i | -9.2* | i | -10 | 69%* | i | 41%*
CC(=O)Nc1ccc(NC(=O)CSc2ccc3nnc(-c4cccnc4)n3n2)cc1 | -0.22 | i | i | i | i | -10 | / | / | /
CC(=O)N1CCN(c2ccc(NCc3ccc(-c4ccc(Br)cc4)o3)cc2)CC1 | / | i | / | / | / | / | / | / | /
Cc1ccc(Nc2nc(N3CCOCC3)c3ccccc3n2)cc1 | -0.02 | i | i | i | i | -13 | / | / | /
O=C(NNc1nc2ccccc2s1)c1ccccc1F | 0.5 | i | i | i | i | -3 | / | / | /
COc1cccc(C(=O)C2CCCN(C(=O)CCC3=NNC(=O)CC3)C2)c1 (stereo unspecified) | -0.18 | i | i | i | i | -1 | / | / | /
SMILES | Kir21 inh | KCNK3 block | KCNQ1 inh | KCNK9 inh | KCNQ1 pot | hERG protect | KCNK9 block conf | Kir2-1 spec | HEK293 Tl ctr
CC(=O)Nc1cc(C)ns1 | / | i | / | / | / | / | / | / | /
CCCOc1ccc(C(=O)C(CN2CCOCC2)c2ccccc2)cc1 (stereo unspecified) | -0.27 | i | i | i | i | -8 | i | i | i
Cc1nn2c(NCc3ccccn3)cc(C(C)(C)C)nc2c1-c1ccccc1 | 0.81 | i | i | i | i | -10 | i | i | i
COc1cccc(C2c3[nH]c4ccccc4c3CCN2Cc2ncc[nH]2)c1 (stereo unspecified) | -0.72 | i | i | i | i | -7 | / | / | /
COc1ccc(C(C)=O)cc1CSc1ccc2c(c1)OCCO2 | -2.6 | i | i | i | i | -10 | i | i | i
CCc1ccc(CN(C)C(=O)c2cc(COc3cc(C)c(Cl)c(C)c3)on2)nc1 | -0.73 | i | i | i | i | -10 | i | i | i
CN1CCN(C(=O)c2cc(COc3c(F)cccc3F)on2)CC1c1ccccc1 (stereo unspecified) | -0.52 | i | i | i | i | -8 | i | i | i
Cc1ccccc1CN(CC(=O)Nc1cccc([N+](=O)[O-])c1)S(=O)(=O)c1ccc(Cl)cc1 | -0.01 | i | 9* | i | i | -10 | i | i | i
